Compounds with a hit are over-represented: about 2% of the library has one in this group of screens.
PKD1 kinase inh = blocks activity of human protein kinase D1 | Q15139 | PKD1 kinase fluorescence polarization assay | inhibition, % (concentration not given with the values) | hit rate 0.056% among 200,000 | AID 797
Runt-SMMHC FRET = blocks binding of human RUNX1 Runt domain to CBFb-SMMHC | Q01196+Q13951 | Cerulean-Runt/Venus-CBFb-SMMHC FRET ratio 530/480, 1 h | inhibition, % at 20 µM | hit rate 0.74% among 220,000;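 active = mean inhibition across duplicate retests at 20 µM reaching about 50%, limit read from the data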;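 note: inhibitors lower the FRET ratio by blocking Runt binding to CBFb-SMMHC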
Runt-CBFb FRET = Runt domain-CBFb interaction inhibition; Q01196+Q13951; Cerulean-Runt/Venus-CBFb FRET ratio 530/480, 1 h; inhibition, % at 20 µM; hit rate 0.46% among 220,000; AID 1496;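 active = inhibition over about 50% at 20 µM in the single-dose screen, limit read from the data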
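test system = Cerulean-tagged RUNX1 Runt domain (FRET donor) fusion protein | reagent = Venus-CBFb binding partner, 100 nM | incubation = protein complex preformed 1 h, compound exposure 1 h, room temperature, dark | detection = FRET fluorescence | read-out basis = loss of energy transfer signal | controls = 5 µM unlabeled CBFb as full-inhibition high control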
MEX-5 binding = C. elegans MEX-5 TCR-2 RNA binding activity; MEX-5/FITC-TCR2 RNA binding, fluorescence polarization; stronger effect = lower value; activity score (negative = inhibition of binding), % at 10 µM; hit rate 0.38% among 300,000;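 active = inhibition past about -25% in most replicates, and total fluorescence under double the plate's negative control median, limit read from the data; inconclusive = replicates evenly split on the limit, or fluorescence at least double controls; inactive = too little inhibition in most replicates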
EBV gp42 inh = inhibitors of Epstein-Barr virus glycoprotein 42; Q1HVG2; Fluorescence polarization binding assay, mP read-out; inhibition, % (tested at 21.74 µM); hit rate 0.42% among 220,000
Target sequence (Q1HVG2 whole entry, looked up): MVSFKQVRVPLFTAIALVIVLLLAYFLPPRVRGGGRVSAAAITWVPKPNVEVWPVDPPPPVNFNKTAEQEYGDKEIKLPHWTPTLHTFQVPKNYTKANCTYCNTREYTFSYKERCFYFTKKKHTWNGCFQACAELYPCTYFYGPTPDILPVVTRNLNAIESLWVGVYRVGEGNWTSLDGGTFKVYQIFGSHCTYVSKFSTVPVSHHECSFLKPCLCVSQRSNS
RanGTP-Imp inh = disruptors of Ran-importin-beta complex formation – biochemical, FRET, CFP-Ran, YFP-importin-beta, homogeneous, primary screen | inhibition, % (test concentration not listed) | cell-free CFP-Ran/YFP-importin-beta FRET ratio | hit rate 1.1% among 300,000;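 active = more than half of the replicate wells show a fall in the fluorescence ratio signal beyond about 16%, limit read from the data, passing the limit was not always enough; inconclusive = exactly half of the replicate wells pass the set limit; inactive = fewer than half of replicates pass the limit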
A number is an active result; i = inactive; ? = inconclusive; nt = no result shown; ! = a repeat was not active. Cut-off read from the data, not from the text of the source, unless noted: active = inhibition above about 50%; inactive = the rest.

SMILES	PKD1 kinase inh	Runt-SMMHC FRET	Runt-CBFb FRET	MEX-5 binding	EBV gp42 inh	RanGTP-Imp inh
CCCCn1c(N)c(C(=O)OCC2CCCO2)c2nc3ccccc3nc21 (stereo not drawn)	i	106	i	i	i	?
CCc1cc(=O)oc2cc(OCC(=O)N3C[C@H]4C[C@@H](C3)c3cccc(=O)n3C4)ccc12	nt	nt	nt	i	nt	i
O=C(c1cccn2c(=O)c3cc(Br)ccc3nc12)N1CCC2(CC1)OCCO2	i	i	i	i	i	i
COc1cc(/C=C/[N+](=O)[O-])ccc1O	i	i	i	i	i	i
Nc1c(C(=O)NCc2ccco2)c2nc3ccccc3nc2n1Cc1ccc(F)cc1	i	74.3	i	i	i	42.7
COCCCNC(=O)c1c(NC(=O)c2ccccc2)n(Cc2ccccc2)c2nc3ccccc3nc12	i	nt	nt	i	nt	?
Cc1cccn2c(=O)c3cc(C(=O)N4CCC5(CC4)OCCO5)n(C)c3nc12	i	83.3	i	i	i	i
CC(C)CCn1c(N)c(C(=O)OCC2CCCO2)c2nc3ccccc3nc21 (stereo not drawn)	i	82	i	i	i	?
COc1ccccc1-n1c(-c2ccccc2Cl)nc2ccccc2c1=O	nt	nt	nt	i	nt	i
C=CCN1C(=O)NC(=O)/C(=C/c2cc3c4c(c2)CCCN4CCC3)C1=O	i	i	i	i	i	nt
CCCCn1c(N)c(C(=O)NCc2cccs2)c2nc3ccccc3nc21	i	76	nt	i	i	68
Nc1c(C(=O)NCCCc2ccccc2)c2nc3ccccc3nc2n1Cc1cccs1	i	i	i	i	i	66
CCOc1ccc(-n2c(O)c(C=Nc3ccc(N(CC)CC)cc3)c(=O)[nH]c2=O)cc1	i	i	i	i	82.5	i
CCOc1cc2c(cc1OCC)-n1cccc1C(c1cccc(OCC)c1O)NC2 (stereo not drawn)	nt	nt	nt	i	nt	i
CCN(CC)c1ccc(N=Cc2c(O)n(Cc3ccccc3)c(=O)[nH]c2=O)cc1	i	i	i	-29.5!	i	i
O=C(O)Cn1cc(/C=C2\C(=O)NC(=O)N(c3ccc(F)cc3)C2=O)c2ccccc21	nt	nt	nt	-42.2	nt	i
O=C1/C(=C\c2ccc([N+](=O)[O-])cc2)N2CCC1CC2	i	i	i	i	i	i
CC[C@H]1CC2CN3CCc4c([nH]c5cc(OC)ccc45)[C@](C(=O)OC)(C2)[C@H]13	nt	nt	nt	i	nt	i
CCCCn1c(NC(=O)c2ccco2)c(C(=O)OCC)c2nc3ccccc3nc21	i	60.4	i	i	i	71.1
COc1ccc(N2C(=O)NC(=O)/C(=C\c3cn(C)c4ccccc34)C2=O)cc1	nt	nt	nt	-38.8	nt	i
CCOc1cccc(CNCCc2c(C)[nH]c3ccc(OC(F)(F)F)cc23)c1O	nt	nt	nt	i	nt	i
CN1CCCN(C(=O)COc2ccc(F)cc2Cl)CC1	nt	nt	nt	i	nt	?
CC(C)c1cc(Br)c(NC(=O)Nc2cccnc2)c(Br)c1	nt	nt	nt	i	nt	i
CN1C(=O)C(=Cc2ccc(OCC(=O)Nc3ccccc3)cc2)C(=O)N(C)C1=O	nt	nt	nt	i	nt	i
COc1ccccc1CCNCc1cccc(C(F)(F)F)c1	nt	nt	nt	i	nt	i
SMILES	PKD1 kinase inh	Runt-SMMHC FRET	Runt-CBFb FRET	MEX-5 binding	EBV gp42 inh	RanGTP-Imp inh
CN(C)c1ccc(/C=C2/C(=N\O)C3CCN2CC3)cc1	nt	i	i	i	i	56.9
CN(C)[C@@H]1C(=O)C(C(N)=O)=C(O)[C@@]2(O)C(=O)C3=C(O)c4c(O)cccc4[C@@](C)(O)C3C[C@@H]12 (stereo partly drawn)	nt	nt	nt	i	nt	i
Nc1c(C(=O)NCc2ccco2)c2nc3ccccc3nc2n1Cc1ccccc1	i	76.0	67.7	i	i	55.4
COCCNC(=O)Cn1cc(/C=C2\C(=O)NC(=O)N(c3ccccc3F)C2=O)c2ccccc21	nt	nt	nt	-86.3	nt	i
C[C@]12CC[C@H]3[C@@H](CCC4=CC(=O)CC[C@@]43O)[C@@H]1CCC2=O	nt	nt	nt	i	nt	i
Cc1cc(Cc2c(O)[nH]c(=S)[nH]c2=O)ccc1OC(C)C	nt	nt	nt	i	nt	i
CC(C)CCOC(=O)c1c(N)n(CC2CCCO2)c2nc3ccccc3nc12 (stereo not drawn)	i	65	i	i	i	i
Cc1cc(C)c2c(ccc3cccc[n+]32)c1	nt	nt	nt	i	nt	i
O=[N+]([O-])c1cc(S(=O)(=O)c2ccc(O)c([N+](=O)[O-])c2)ccc1O	i	i	i	-35.7	i	?
O=C(COc1ccc(Cl)cc1)N1CCN(C2CCCC2)CC1	nt	nt	nt	i	nt	i
